From ChEMBL document CHEMBL1765001, “Synthesis and pharmacological evaluation of thieno[2,3-b]pyridine derivatives as novel c-Src inhibitors” (Bioorg Med Chem, 2011)
Calls of active or inactive are those of the source. The rule behind the calls is not given here.

Key:
[1] = target: T1, Proto-oncogene tyrosine-protein kinase Src (Homo sapiens, UniProt P12931); assay: Inhibition of c-SRC assessed as residual activity using KVEKIGEGYYGVVYK as peptide substrate after 20 mins by scintillation counting
T1 sequence (P12931 2-536 limits assumed): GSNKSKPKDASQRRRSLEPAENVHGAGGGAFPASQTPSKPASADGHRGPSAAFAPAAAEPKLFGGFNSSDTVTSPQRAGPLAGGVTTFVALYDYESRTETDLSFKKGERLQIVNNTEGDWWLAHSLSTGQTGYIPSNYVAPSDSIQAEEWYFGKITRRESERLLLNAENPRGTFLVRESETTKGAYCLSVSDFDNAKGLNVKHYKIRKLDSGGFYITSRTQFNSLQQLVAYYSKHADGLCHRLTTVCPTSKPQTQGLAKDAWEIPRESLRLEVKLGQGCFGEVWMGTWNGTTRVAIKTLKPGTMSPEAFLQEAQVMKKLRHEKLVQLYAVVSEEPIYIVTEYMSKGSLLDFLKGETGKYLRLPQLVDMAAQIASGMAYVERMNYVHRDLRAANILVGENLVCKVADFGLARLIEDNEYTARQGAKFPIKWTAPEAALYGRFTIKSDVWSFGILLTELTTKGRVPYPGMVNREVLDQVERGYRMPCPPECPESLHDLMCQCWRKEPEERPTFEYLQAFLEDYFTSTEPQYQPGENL
Procedure, shortened: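 Radiometric kinase assay: Src kinase ([…] stock diluted to 200 nM in kinase buffer) with peptide substrate (370 µM stock) and inhibitor from 10% DMSO dilution, in buffer with MgCl2, EDTA, DTT; started with 40 µM ATP plus 33P-γ-ATP, 20 min at 30 °C; stopped with 0.85% orthophosphoric acid, phosphocellulose filter capture, scintillation count. IC50 from sigmoidal variable-slope fit of mean data, at least two determinations; DMSO negative control.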

[2] = target: T1, Proto-oncogene tyrosine-protein kinase Src; assay: Inhibition of c-SRC in human HCT116 cells assessed as phosphorylated FAK level after 5 hrs by Western blot assay; type: cell-based; settings: HCT-116
Procedure, shortened: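 HCT116 colon carcinoma cells seeded overnight, serum-starved, treated with inhibitors 5 h at 3 and 10 µM final; lysed in 2X Laemmli buffer, gradient SDS-PAGE, PVDF transfer. Phospho-FAK by anti-pTyr861, total FAK on separate blot; ratio by film densitometry.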

[3] = target: T1, Proto-oncogene tyrosine-protein kinase Src
[4] = target: T1, Proto-oncogene tyrosine-protein kinase Src; assay: Inhibition of c-SRC in EGF-stimulated human A431 cells assessed as phosphorylated STAT3 level by Western blot assay; type: cell-based; settings: A-431
Procedure, shortened: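 A431 epidermoid carcinoma cells starved overnight, stimulated 10 min with EGF (100 ng/ml), lysed in 2X Laemmli buffer; phospho-STAT3 detected with anti-pTyr705 antibody, total STAT3 on a separate blot; pSTAT3/total STAT3 ratio by densitometry of X-ray films. DMSO with EGF set as 100% phosphorylation; 4-anilinoquinoline-3-carbonitrile positive control.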

Fibroblast = assay: Antitumor activity against Src-transformed fibroblasts xenograft model assessed as tumor growth inhibition at 50 mg/kg, ip after 7 days; type: functional, organism-based; set-up: dose 50 mg/kg

Row | Structure (SMILES) | IC50 [1] [µM] | Activity [2] [µM] | also measured
1 | Nc1c(C(=O)N/N=C/c2cccc3ccccc23)sc2ncccc12 | > 10 | – | –
2 | Cc1cc(NCCN(C)C)nc2sc(C(=O)N/N=C/c3cccn3C)c(N)c12 | 0.246 | 10 | –
3 | Cc1cc(C)c2c(N)c(C(=O)N/N=C/c3cccn3C)sc2n1 | 0.84 | – | –
4 | Cc1cc(C(F)(F)F)nc2sc(C(=O)N/N=C/c3cccc4ccccc34)c(N)c12 | 1.34 | – | –
5 | CN(C)CCNc1cc(-c2ccccc2)c2c(N)c(C(=O)N/N=C/c3cccc4ccccc34)sc2n1 | 0.107 | 3 | –
6 | CN(C)CCNc1cc(-c2ccccc2)c2c(N)c(C(=O)N/N=C/c3cccn3C)sc2n1 | 0.068 | 3 | –
7 | Cc1cc(C(F)(F)F)nc2sc(C(=O)N/N=C/c3cncn3C)c(N)c12 | 0.33 | > 10 | –
8 | CCCc1cc2c(N)c(C(=O)N/N=C/c3cccn3C)sc2nc1NCCN(C)C | 2.08 | – | –
9 | Cc1cc(NCCN(C)C)nc2sc(C(=O)N/N=C/c3cccc4ccccc34)c(N)c12 | 0.23 | > 10 | –
10 | O=C(Cc1ccc(-c2ccc(OCCN3CCOCC3)cc2)cn1)NCc1ccccc1 [TIRBANIBULIN] | – | – | IC50 [3]: 0.02 µM
11 | CN(C)CCNc1cc(-c2ccccc2)c2c(N)c(C(=O)N/N=C/c3cncn3C)sc2n1 | 0.032 | 3 | –
12 | Cc1cc(C)c2c(N)c(C(=O)N/N=C/c3cccn3CCN(C)C)sc2n1 | > 10 | – | –
13 | Cc1cc(C)c2c(N)c(C(=O)N/N=C/c3cccc4ccccc34)sc2n1 | 0.269 | – | Activity [4]: 10 µM
14 | CN(C)CCNc1cc(Cc2ccccc2)c2c(N)c(C(=O)N/N=C/c3cccn3C)sc2n1 | 0.04 | 3 | –
15 | COc1cc(Nc2c(C#N)cnc3cc4cc(OCCN5CCOCC5)c(OC)cc4cc23)c(Cl)cc1Cl | – | – | Activity (Fibroblast): Active
16 | Cc1cc(C)c2c(N)c(C(=O)N/N=C/c3cncn3C)sc2n1 | 0.769 | – | Activity [4]: > 10 µM
17 | CCCc1cc(NCCN(C)C)nc2sc(C(=O)N/N=C/c3cccn3C)c(N)c12 | 0.063 | 10 | –
18 | Cn1cncc1/C=N/NC(=O)c1sc2ncccc2c1N | 1.3 | – | –
19 | CN(C)CCNc1nc2sc(C(=O)N/N=C/c3cccn3C)c(N)c2cc1Cc1ccccc1 | 3.87 | – | –
